Results on 34 compounds are retold here after ChEMBL document CHEMBL1137015, “Improved, selective, human intestinal carboxylesterase inhibitors designed to modulate 7-ethyl-10-[4-(1-piperidino)-1-piperidino]carbonyloxycamptothecin (Irinotecan; CPT-11) toxicity” (J Med Chem, 2009).

Calls of active or inactive are those of the source.

Test [1] addresses Acetylcholinesterase (Homo sapiens) (UniProt P22303). Put plainly: Inhibition of human AchE using acetylthiocholine as substrate by spectrophotometric multiwell plate assay.
Test [2] addresses Cholinesterase (Homo sapiens) (UniProt P06276). The experiment in a line: Inhibition of human BchE using butyrylthiocholine as substrate by spectrophotometric multiwell plate assay.
A short description of test [3]: Inhibition of human intestinal CE-mediated O-nitrophenyl acetate hydrolysis by spectrophotometry. Summed up:
(§1)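 Enzyme activity read spectrophotometrically as release of o-nitrophenol from o-nitrophenyl acetate across increasing inhibitor concentrations. Inhibitors were freshly dissolved in DMSO, typically as 10mM stocks. Fractional inhibition was plotted against inhibitor concentration and fitted to a partial-inhibition equation including Ks, α and β. Inhibition mode was chosen by Akaike's information criteria, and Ki was taken from the best-fit model.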

The nature of test [4]: Inhibition of human intestinal CE-mediated irinotecan hydrolysis. Summed up:
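Human intestinal CE (25 U per reaction; 1 U converts 1 nmole o-nitrophenyl acetate/min) with 20µM CPT-11 in 50mM Hepes pH7.4, inhibitor 1nM to 100µM. Incubated 37°C for 5 min, stopped with cold acidified methanol, centrifuged. SN-38 measured by reverse phase HPLC. Fractional inhibition fitted to partial inhibition equation, model chosen by Akaike's criteria, Ki from best fit.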

The next test addresses T1, Liver carboxylesterase 1 (Homo sapiens, UniProt P23141).
T1 sequence (P23141 whole entry): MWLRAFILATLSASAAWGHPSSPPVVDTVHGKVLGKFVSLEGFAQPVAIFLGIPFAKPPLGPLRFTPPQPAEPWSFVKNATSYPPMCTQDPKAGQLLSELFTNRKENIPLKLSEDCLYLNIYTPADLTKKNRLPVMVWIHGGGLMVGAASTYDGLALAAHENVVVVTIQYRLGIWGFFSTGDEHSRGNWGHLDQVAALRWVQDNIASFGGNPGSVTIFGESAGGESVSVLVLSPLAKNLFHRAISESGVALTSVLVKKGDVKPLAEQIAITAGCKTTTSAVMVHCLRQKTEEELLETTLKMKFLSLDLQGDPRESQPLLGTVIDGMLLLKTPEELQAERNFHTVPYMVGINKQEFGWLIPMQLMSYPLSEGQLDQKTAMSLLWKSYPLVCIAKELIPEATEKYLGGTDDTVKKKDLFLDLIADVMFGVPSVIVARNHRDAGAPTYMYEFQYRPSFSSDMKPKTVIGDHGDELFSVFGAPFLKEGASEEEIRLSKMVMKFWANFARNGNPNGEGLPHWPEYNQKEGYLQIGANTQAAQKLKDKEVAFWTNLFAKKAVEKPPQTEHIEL
The experiment in a line: Inhibition of human liver CE1-mediated O-nitrophenyl acetate hydrolysis by spectrophotometry. Summed up: as §1

Acetylcholinesterase (Homo sapiens), sequence (P22303 whole entry): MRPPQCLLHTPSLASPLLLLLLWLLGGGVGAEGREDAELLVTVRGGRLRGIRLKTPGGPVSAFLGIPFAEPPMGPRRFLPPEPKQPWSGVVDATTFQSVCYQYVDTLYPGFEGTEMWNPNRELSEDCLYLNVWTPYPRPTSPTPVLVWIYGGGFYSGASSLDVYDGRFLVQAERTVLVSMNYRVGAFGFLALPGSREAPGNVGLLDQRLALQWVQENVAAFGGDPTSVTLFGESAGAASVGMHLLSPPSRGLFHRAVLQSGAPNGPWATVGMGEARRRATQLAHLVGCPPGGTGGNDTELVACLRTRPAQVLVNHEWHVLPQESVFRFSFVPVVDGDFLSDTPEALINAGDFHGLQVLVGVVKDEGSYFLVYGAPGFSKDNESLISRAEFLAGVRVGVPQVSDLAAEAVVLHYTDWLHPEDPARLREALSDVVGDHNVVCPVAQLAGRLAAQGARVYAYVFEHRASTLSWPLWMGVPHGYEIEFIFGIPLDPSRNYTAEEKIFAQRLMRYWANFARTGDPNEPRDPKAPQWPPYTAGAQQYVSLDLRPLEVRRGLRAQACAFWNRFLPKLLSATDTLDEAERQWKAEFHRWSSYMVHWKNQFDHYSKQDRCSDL
Cholinesterase (Homo sapiens), sequence (P06276 whole entry): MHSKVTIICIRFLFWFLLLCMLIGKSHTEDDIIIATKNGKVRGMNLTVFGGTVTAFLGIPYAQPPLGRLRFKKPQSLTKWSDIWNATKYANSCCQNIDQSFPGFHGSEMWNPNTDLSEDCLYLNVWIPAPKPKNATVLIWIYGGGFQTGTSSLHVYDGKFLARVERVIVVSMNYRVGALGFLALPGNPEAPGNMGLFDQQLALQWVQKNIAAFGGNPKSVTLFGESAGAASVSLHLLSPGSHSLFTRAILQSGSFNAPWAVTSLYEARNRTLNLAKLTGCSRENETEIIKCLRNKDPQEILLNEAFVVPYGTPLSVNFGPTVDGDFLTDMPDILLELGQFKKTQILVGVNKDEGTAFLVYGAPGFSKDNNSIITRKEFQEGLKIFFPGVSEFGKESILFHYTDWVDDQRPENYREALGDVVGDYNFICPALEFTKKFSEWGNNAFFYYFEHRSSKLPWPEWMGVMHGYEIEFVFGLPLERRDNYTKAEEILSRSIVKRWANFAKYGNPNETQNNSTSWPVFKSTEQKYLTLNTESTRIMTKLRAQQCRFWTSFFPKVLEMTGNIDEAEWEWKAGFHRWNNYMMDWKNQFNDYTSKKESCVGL

For the compound `CCOc1ccc(NS(=O)(=O)c2ccc(Cl)cc2)cc1`, the outcome in test [1] and in test [2] was inactive. The Ki in test [3] was 1310 nM; in test [4], 3220 nM.
`O=S(=O)(Nc1ccc(Oc2ccccc2)cc1)c1ccc(Br)cc1`: the result in test [1] and in test [2] was inactive. The values for the Ki in test [3] and in test [4] were 165 nM and above 100000 nM, respectively.
Turning to `Cc1cc(NS(=O)(=O)c2ccccc2)ccc1NS(=O)(=O)c1ccccc1`, the result in test [1] and in test [2] was inactive. Moreover, the Ki in test [3] is 365 nM; in test [4] it was 238 nM.
On to `Cc1c(C)c(NS(=O)(=O)c2cccc(Cl)c2)c(C)c(C)c1NS(=O)(=O)c1cccc(Cl)c1`, for which the result in test [1] and in test [2] was inactive. The results for the Ki (on Liver carboxylesterase 1; in test [3]) were above 100000 nM and 2060 nM, respectively.
With `O=C(O)c1ccc(S(=O)(=O)Nc2ccc(NS(=O)(=O)c3ccc(F)cc3)cc2)cc1`, the outcome in test [1] and in test [2] was inactive. Also, the Ki (on Liver carboxylesterase 1; in test [3]) was above 100000 nM in each case.
Turning to `O=S(=O)(Nc1ccc(NS(=O)(=O)c2ccc3ccccc3c2)cc1)c1ccc2ccccc2c1`, the result in test [1] and in test [2] was inactive. The Ki is above 100000 nM at Liver carboxylesterase 1 and 1580 nM in test [3].
With `Cc1ccc(C)c(S(=O)(=O)Nc2ccc(NS(=O)(=O)c3ccc(F)cc3)cc2)c1`, the result in test [1] and in test [2] was inactive. The Ki on Liver carboxylesterase 1 is above 100000 nM; in test [3] it was 240 nM.
For `Cc1ccc(S(=O)(=O)Nc2ccc(NS(=O)(=O)c3ccc(Cl)cc3)cc2)cc1`, the result in test [1] and in test [2] was inactive. In addition, the Ki is above 100000 nM on Liver carboxylesterase 1 and 161 nM in test [3].
For the compound `O=S(=O)(Nc1cc(Br)c(NS(=O)(=O)c2ccccc2)cc1Br)c1ccccc1`, the outcome in test [1] and in test [2] was inactive. For the same compound, the Ki (at Liver carboxylesterase 1; in test [3]) was above 100000 nM in each case.
Regarding `O=S(=O)(Nc1cc(Cl)c(NS(=O)(=O)c2ccc(Cl)cc2)cc1Cl)c1ccc(Cl)cc1`, the outcome in test [1] and in test [2] was inactive. The Ki is above 100000 nM on Liver carboxylesterase 1 and 455 nM in test [3].
As to `Cc1c(C)c(NS(=O)(=O)c2cccc(Br)c2)c(C)c(C)c1NS(=O)(=O)c1cccc(Br)c1`, the outcome in test [1] and in test [2] was inactive. Further, the values for the Ki (at Liver carboxylesterase 1; in test [3]) were above 100000 nM and 1570 nM, respectively.
`O=S(=O)(Nc1ccc(NS(=O)(=O)c2ccc(Cl)cc2)cc1)c1ccc(Cl)cc1`: the result in test [1] and in test [2] was inactive. Further, the Ki in test [4] turned out to be 141 nM.
As to `O=S(=O)(Nc1ccc(NS(=O)(=O)c2ccc(F)c(F)c2)cc1)c1ccc(F)c(F)c1`, the result in test [1] and in test [2] was inactive. Besides, the Ki at Liver carboxylesterase 1 was above 100000 nM; in test [3], 160 nM.
In the case of `O=S(=O)(Nc1cc(Br)c(NS(=O)(=O)c2ccc(Cl)cc2)cc1Br)c1ccc(Cl)cc1`, the result in test [1] and in test [2] was inactive. For the same compound, the Ki (at Liver carboxylesterase 1; in test [3]) was above 100000 nM in each case.
For the compound `O=S(=O)(Nc1ccc(NS(=O)(=O)c2ccc(Cl)cc2)cc1)c1ccc(F)cc1`, the outcome in test [1] and in test [2] was inactive. Also, the Ki at Liver carboxylesterase 1 was above 100000 nM; in test [3], 200 nM.
Take `COc1ccc(S(=O)(=O)Nc2ccc(NS(=O)(=O)c3ccc(F)cc3)cc2)cc1`: the result in test [1] and in test [2] was inactive. Besides, the values for the Ki (at Liver carboxylesterase 1; in test [3]) were above 100000 nM and 568 nM, respectively.
`O=S(=O)(Nc1ccc(NS(=O)(=O)c2cc(Cl)cc(Cl)c2)cc1)c1cc(Cl)cc(Cl)c1`: the outcome in test [1] and in test [2] was inactive. Also, the Ki on Liver carboxylesterase 1 is above 100000 nM; in test [3], 385 nM.
Turning to `Cc1ccc(S(=O)(=O)Nc2ccc(NS(=O)(=O)c3ccc(F)cc3)cc2)cc1`, the result in test [1] and in test [2] was inactive. Also, the Ki on Liver carboxylesterase 1 was above 100000 nM; in test [3], 281 nM.
Turning to `Cc1ccc(C(=O)O)cc1S(=O)(=O)Nc1ccc(NS(=O)(=O)c2ccc(F)cc2)cc1`, the outcome in test [1] and in test [2] was inactive. Moreover, the values for the Ki (at Liver carboxylesterase 1; in test [3]) were above 100000 nM and 693 nM, respectively.
As to `O=S(=O)(Nc1c(F)c(F)c(NS(=O)(=O)c2ccc(F)cc2)c(F)c1F)c1ccc(F)cc1`, the outcome in test [1] and in test [2] was inactive. Also, the Ki at Liver carboxylesterase 1 is above 100000 nM; in test [3], 314 nM.
On to `O=S(=O)(Nc1ccc(NS(=O)(=O)c2cc(Cl)c(Cl)cc2Cl)cc1)c1cc(Cl)c(Cl)cc1Cl`, for which the outcome in test [1] and in test [2] was inactive. The Ki (on Liver carboxylesterase 1; in test [3]) was above 100000 nM in each case.
For the compound `O=S(=O)(Nc1ccc(NS(=O)(=O)c2ccccc2)c(Cl)c1)c1ccccc1`, the result in test [1] and in test [2] was inactive. The results for the Ki (at Liver carboxylesterase 1; in test [3]) were above 100000 nM and 696 nM, respectively.
`Cc1c(C)c(NS(=O)(=O)c2ccc(Cl)c(Cl)c2)c(C)c(C)c1NS(=O)(=O)c1ccc(Cl)c(Cl)c1`: the result in test [1] and in test [2] was inactive. In addition, the Ki at Liver carboxylesterase 1 is above 100000 nM; in test [3], 344 nM.
Regarding `O=S(=O)(Nc1ccc(NS(=O)(=O)c2ccc(Cl)c(Cl)c2)cc1)c1ccc(Cl)c(Cl)c1`, the result in test [1] and in test [2] was inactive. Further, the Ki on Liver carboxylesterase 1 is above 100000 nM; in test [3], 91.5 nM.
Consider `O=S(=O)(Nc1ccc(NS(=O)(=O)c2ccc(F)c(F)c2)cc1)c1ccccc1`, for which the outcome in test [1] and in test [2] was inactive. Moreover, the Ki at Liver carboxylesterase 1 was above 100000 nM; in test [3], 488 nM.
As for `Cc1ccc(S(=O)(=O)Nc2ccc(NS(=O)(=O)c3ccc(F)cc3F)cc2)cc1`, the outcome in test [1] and in test [2] was inactive. The Ki at Liver carboxylesterase 1 was above 100000 nM; in test [3] it was 385 nM.
For `Cc1ccc(S(=O)(=O)Nc2ccc(NS(=O)(=O)c3cc(F)ccc3F)cc2)cc1`, the result in test [1] and in test [2] was inactive. The Ki on Liver carboxylesterase 1 was above 100000 nM; in test [3], 467 nM.
For `O=S(=O)(Nc1ccc(NS(=O)(=O)c2cc(Cl)ccc2Cl)cc1)c1cc(Cl)ccc1Cl`, the outcome in test [1] and in test [2] was inactive. Also, the Ki was above 100000 nM at Liver carboxylesterase 1 and 119 nM in test [3].
Turning to `O=S(=O)(Nc1ccc(NS(=O)(=O)c2ccccc2F)cc1)c1ccccc1F`, the result in test [1] and in test [2] was inactive. Further, the Ki on Liver carboxylesterase 1 is above 100000 nM; in test [3] it was 1450 nM.
Consider `Cc1c(C)c(NS(=O)(=O)c2ccc(Cl)cc2)c(C)c(C)c1NS(=O)(=O)c1ccc(Cl)cc1`, for which the result in test [1] and in test [2] was inactive. In addition, the Ki at Liver carboxylesterase 1 is above 100000 nM; in test [3], 2010 nM.
Turning to `Cc1ccc(S(=O)(=O)Nc2ccc(NS(=O)(=O)c3ccc(F)c(F)c3)cc2)cc1`, the result in test [1] and in test [2] was inactive. Further, the Ki on Liver carboxylesterase 1 is above 100000 nM; in test [3], 194 nM.
For `CNC(=O)c1ccc(S(=O)(=O)Nc2ccc(NS(=O)(=O)c3ccc(F)cc3)cc2)cc1`, the result in test [1] and in test [2] was inactive. For the same compound, the Ki (at Liver carboxylesterase 1; in test [3]) was above 100000 nM each time.
For the compound `O=S(=O)(Nc1ccc(NS(=O)(=O)c2cccc(Cl)c2Cl)cc1)c1cccc(Cl)c1Cl`, the outcome in test [1] and in test [2] was inactive. Also, the Ki on Liver carboxylesterase 1 was above 100000 nM; in test [3], 268 nM.
Turning to `O=S(=O)(Nc1ccc(NS(=O)(=O)c2cc(F)cc(F)c2)cc1)c1cc(F)cc(F)c1`, the result in test [1] and in test [2] was inactive. The values for the Ki (on Liver carboxylesterase 1; in test [3]) were above 100000 nM and 246 nM, respectively.

The Ki is a measure of affinity in units of concentration, obtained from inhibition or displacement. A high value points to weaker binding.
